MC4R barr agon = MC4R agonists recruiting beta-arrestin, primary screen, cell-based, luminescence, agonist arm of biased-ligand search; Melanocortin receptor 4 (Homo sapiens), P32245; U2OS MC4R beta-arrestin complementation; percent of melanotan II response, DMSO zero; activation, % at 8.9 µM; 360,000 compounds, 0.98% hits;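 active = activation above a per-plate cutoff, the mean activation of sample wells on that plate plus 3 SD, cut at about 8% in these data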
Target sequence (P32245 whole entry, looked up): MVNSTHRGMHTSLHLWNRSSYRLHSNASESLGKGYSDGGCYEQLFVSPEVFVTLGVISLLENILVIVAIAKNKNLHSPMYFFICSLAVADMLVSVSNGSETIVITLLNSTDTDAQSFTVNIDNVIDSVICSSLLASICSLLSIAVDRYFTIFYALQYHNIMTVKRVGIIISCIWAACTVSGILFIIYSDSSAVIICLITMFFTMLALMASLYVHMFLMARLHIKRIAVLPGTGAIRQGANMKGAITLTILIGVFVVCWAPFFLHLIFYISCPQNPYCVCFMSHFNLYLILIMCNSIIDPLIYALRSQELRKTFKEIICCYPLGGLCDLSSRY
OPRM1-OPRD1 inv = inverse agonists of MOR-DOR heterodimerization, primary screen, cell-based, luminescence. cell-based MOR-DOR heterodimer luminescence, inverse agonism. inhibition, % at 9.3 µM. Mu-type opioid receptor (Homo sapiens) + Delta-type opioid receptor (Homo sapiens), …. 340,000 compounds, 0.21% hits. AID 504357, 2011; in the data active = inhibition above about 22%, passing the limit was not always enough;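 also: 0% = cells with DMSO and 100% = wells without cells with DMSO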
HTR5A ag = HTR5A agonists in luminescence cell assay, primary screen, counter-screen for OPRM1-OPRD1 heterodimer agonist project, full-deck HTS. activation, % at 9.3 µM. cell-based. 5-hydroxytryptamine receptor 5A (Homo sapiens), P47898. 340,000 compounds, 0.61% hits; in the data active = activation mostly above about 9.5%, no sharp cut-off; inactive = mostly below about 7.6%;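 also: 0% = cells with vehicle only and 100% = reference agonist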
HTR5A inv ctr = HTR5A inverse agonists in luminescence cell assay, primary screen, counter-screen for OPRM1-OPRD1 heterodimer inverse agonist project, full-deck HTS; 5-hydroxytryptamine receptor 5A (Homo sapiens), P47898; HTR5A cell line, inverse agonism; inhibition, % at 9.3 µM; 340,000 compounds, 0.083% hits; in the data active = inhibition mostly above about 23%, no sharp cut-off; inactive = mostly below about 18%;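 also: 0% = cells with DMSO and 100% = no-cell wells with DMSO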
MC4R antagonist = MC4R antagonists of cAMP signaling, primary screen, cell-based, TR-FRET, antagonist arm of biased-ligand search | MC4R-expressing cells, MTII-stimulated cAMP, LANCE TR-FRET | inhibition, % at 6.5 µM | 360,000 compounds, 0.48% hits;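 active = inhibition above its plate's cutoff, the mean of tested wells on that plate plus 3 SD, cut at about 29% in these data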;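 also: 0% = Melanotan II alone and 100% = Melanotan II plus saturating MCL0020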
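Test system: U2OS cells stably expressing human melanocortin 4 receptor (MC4R); also added: Melanotan II challenge; compound: 6.5 µM single dose; timing: 30-min compound preincubation, 1-h Melanotan II challenge, 1-h detection, room temperature; signal: Eu-cAMP/anti-cAMP TR-FRET, emission 671 nm; repeats: one well per compound, no replicates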
OPRM1-OPRD1 ag = agonists of OPRM1-OPRD1 heterodimerization, primary screen, cell-based, luminescence. cells. AID 504326, 2011. 340,000 compounds, 0.3% hits. activation, % at 9.3 µM. Mu-type opioid receptor (Homo sapiens) + Delta-type opioid receptor (Homo sapiens), …; in the data active = activation above about 18%;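 also: 0% = vehicle-treated cells and 100% = reference agonist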
cAMP nonselect = nonselective cAMP signaling inhibitors, parental cells, counter-screen for MC4R biased antagonist project, cell-based, TR-FRET, U2OS, forskolin, triplicate. shares compounds with MC4R antagonist. LANCE TR-FRET. inhibition, % at 6.5 µM. 1,600 compounds, 26% hits;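 active = mean inhibition over triplicates above the low-control well mean plus 3 SD, set per campaign, cut at about 13% in these data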;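 also: signal is single emission at 671 nm which falls as cellular cAMP rises; 0% = forskolin-stimulated wells and 100% = buffer without forskolin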
MC4R cAMP antag = MC4R cAMP antagonists, retest, confirmation, cell-based, TR-FRET. shares compounds with MC4R antagonist. MC4R-expressing cells, MTII-stimulated cAMP. inhibition, % at 6.5 µM. 1,600 compounds, 27% hits. AID 602195, 2012; in the data active = inhibition above about 29%;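 also: 0% = agonist stimulated wells alone and 100% = agonist stimulated wells plus saturating reference antagonist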
* hit, by the source's call; x = no result given. Only some compounds are listed: those with a hit (about 2.4% of all), similar ones and a draw of the others.

SMILES	MC4R barr agon	OPRM1-OPRD1 inv	HTR5A ag	HTR5A inv ctr	MC4R antagonist	OPRM1-OPRD1 ag	cAMP nonselect	MC4R cAMP antag
O=C(Nc1ccc(N2CCCC2)cc1)c1ccccc1[N+](=O)[O-]	-1	0	1	-3	-5	0	x	x
COCCNc1oc(/C=C/c2ccc(F)cc2)nc1S(=O)(=O)c1ccccc1	-3	-9	4	-11	4	2	x	x
Cc1[nH]c(=O)[nH]c(=O)c1S(=O)(=O)Nc1cccc([N+](=O)[O-])c1C	0	9	-1	5	30*	-2	1	-8
CC(C)(C)CC(=O)Nc1ccc(Nc2ccccc2)cc1	1	3	-2	11	-10	-1	x	x
COc1ccccc1N(C)S(=O)(=O)c1ccc(C(=O)OCC(=O)c2c[nH]c3ccccc23)cc1	4	-26	3	-20	39*	5	5	5
CN(CCOc1ccc(Cl)cc1)CC(=O)Nc1ccc(OC(F)F)cc1	-1	1	-4	14	3	0	x	x
Cn1c(C2CCCCC2)nc2c1c(=O)[nH]c(=O)n2Cc1ccccc1	-3	11	5	2	34*	-2	4	8
CCN(CC)CCCNC(=S)N(CCO)Cc1cc2cc3c(cc2[nH]c1=O)OCCO3	0	17	0	1	0	-3	x	x
NC(Cc1ccc(C(F)(F)F)cc1)c1csc(Nc2nncc3ccccc23)n1 (stereo unspecified)	2	x	x	x	35*	x	21*	0
O=C(Nc1cc(Cl)ccc1-n1cncn1)c1cc(F)c(F)c(F)c1F	1	-42	0	0	31*	6	24*	50*
CC1(C)CN2C(=S)N(c3ccccc3)C(c3ccccc3)N2C1 (stereo unspecified)	-1	2	-2	10	5	0	x	x
CCc1cc2cc(C)c(C)cc2nc1SCC(=O)Nc1cc(C)on1	1	9	2	-4	11	-2	x	x
COC(=O)c1ccc(CSc2ccccc2NC(=S)Nc2cccc(SC)c2)o1	-2	x	x	x	0	x	x	x
CCOc1ccc(C(=O)Nc2cc(C)on2)cc1	-4	-4	4	6	-5	1	x	x
Cc1ccc2c(c1)N(Cc1cccc(Cl)c1)C(=O)c1cccnc1O2	2	0	1	-14	39*	0	-2	-2
O=C(CNS(=O)(=O)c1ccc2ccccc2c1)OCC(=O)c1ccc(Br)s1	5	4	-2	4	47*	-1	23*	43*
Cc1ccsc1/C=N/Nc1ncnc2nc[nH]c12	-2	11	10	-27	-37	-2	x	x
COc1ccc(Oc2c(Cl)cnn(-c3ccc(C)cc3)c2=O)cc1	-3	0	-1	2	59*	0	36*	82*
CCOc1cccc(/C=N/N2CCN(c3ccc(Cl)cc3)CC2)c1O	0	-11	9	-36	32*	2	6	-8
COc1ccc(NC(=O)c2cc([N+](=O)[O-])ccc2N2CCN(C)CC2)cc1	1	1	-1	4	29*	0	-1	2
COc1ccc(NC(=O)CNc2ccc(C#N)cc2)cc1	-2	15	0	8	3	-3	x	x
O=C(NNc1ncc(C(F)(F)F)cc1Cl)c1ccc(Cl)c(Cl)c1	-1	15	2	-4	-1	-3	x	x
O=C(Cn1ncc(Cl)c(Cl)c1=O)NC(=O)NC1CCCCC1	-1	6	-1	5	38*	-1	36*	67*
O=C(COC(=O)c1cc(S(=O)(=O)N2CCCC2)ccc1O)Nc1ccc(S(=O)(=O)N2CCOCC2)cc1	2	3	-6	-12	33*	-1	-10	-26
Cc1ccc(NC(=S)Nc2cccc(-c3n[nH]c(=S)o3)c2)cc1	-3	13	2	-17	37*	-3	11	13
SMILES	MC4R barr agon	OPRM1-OPRD1 inv	HTR5A ag	HTR5A inv ctr	MC4R antagonist	OPRM1-OPRD1 ag	cAMP nonselect	MC4R cAMP antag
COc1ccc(-c2c(C)[nH]n3c(=O)c(Cc4ccccc4)c(C)nc23)cc1OC	-3	5	0	6	31*	-1	2	7
COc1ccccc1CNC(=O)C(C)Sc1ccsc1[N+](=O)[O-] (stereo unspecified)	-1	9	-6	16	30*	-1	0	-5
CC(C)(C)OC(=O)N1CCC(NC(=O)c2nc[nH]c2C(=O)NCC(=O)OCc2ccccc2)CC1	-1	-1	10	-28	34*	0	9	8
NS(=O)(=O)c1ccc(N2N=C(c3ccccc3)CC2c2ccccc2)cc1 (stereo unspecified)	0	-11	4	14	6	2	x	x
COc1ccc(NC(=O)/C=C/c2ccccc2)c([N+](=O)[O-])c1	3	-12	4	13	-13	3	x	x
COc1ccc(Oc2c(Cl)cnn(-c3ccc(F)cc3)c2=O)cc1	-3	6	-8	18	58*	-1	40*	73*
Cc1nc2ccccc2c2oc(C(=O)N3CCN(c4ccc([N+](=O)[O-])cc4)CC3)cc12	2	7	4	3	11	-1	x	x
Cc1[nH]c(-c2ccc(F)cc2)cc1C(=O)N1CCN(c2ccccc2F)CC1	1	1	0	-2	1	0	x	x
COc1ccc(CNC(=O)CSc2nnc(NC(=O)C3CC3)s2)cc1	-1	20	-2	6	29*	-4	0	-6
O=C(NCc1ccccc1)C1CCN(S(=O)(=O)c2cc([N+](=O)[O-])ccc2Cl)CC1	-1	-75	4	8	-6	11	x	x

Screening results: PubChem, The Scripps Research Institute Molecular Screening Center
